We go through 25 molecules from ChEMBL document CHEMBL1131062, “Synthesis and pharmacological characterization of O-alkynyloximes of tropinone and N-methylpiperidinone as muscarinic agonists” (J Med Chem, 1998).

SMILES strings stand for the structures. Several values for one entry are separate records, joined by “and”; a condition that tells them apart may be missing. Identical values can stand only once.

For orientation: Ki means the equilibrium dissociation constant of an inhibitor or competing ligand from its target. High values mean lower affinity, low ones higher affinity.

For one experiment, the species on record is Rattus norvegicus. As to the kind of experiment: Concentration required to relax phenylephrine-precontracted aortic rings by 50% in endothelium intact rat aorta. Conditions: read-out: ED50 (the source's name). The format is functional. A digest of the protocol:
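Endothelium-intact rat aortic rings equilibrated 60 min at 37 °C under 95% O2/5% CO2. Endothelium confirmed by relaxation to 10^-6 M ACh. After washout, rings precontracted with 10^-7 M phenylephrine. Test compound added cumulatively (10^-6–10^-4 M) at 2-min intervals. Each ring used once. ED50 taken from percent phenylephrine response versus concentration.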

For experiment [1], the target named is Muscarinic receptor M1 and M2 (Rattus norvegicus) (UniProt P08482+P10980). Nature of the experiment: Inhibitory selectivity for Muscarinic receptors M2 and M1. Type of experiment: protein assay. A digest of the protocol: (§1)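 Ratios of Ki values from rat tissue displacement binding. M1 used cerebral cortex with 0.5 nM [3H]pirenzepine. M2 used heart ventricle and M3 used submandibulary gland, both with 0.3 nM [3H]-N-methylscopolamine. All incubations ran 45 min at 30 °C with test compound at 10 nM–10 mM. Ki obtained by Cheng–Prusoff. Three independent experiments.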

The target of experiment [2] is Muscarinic receptor M2 and M3 (Rattus norvegicus) (UniProt P08483+P10980). As to the kind of experiment: Inhibitory selectivity for Muscarinic receptors M3 and M2. Type of experiment: protein assay. Summed up:
as §1

The species named for the next experiment is Oryctolagus cuniculus. Nature of the experiment: Concentration required to relax phenylephrine-precontracted aortic rings by 50% in endothelium denuded rabbit aorta. The conditions noted are these: read-out: ED50 (the source's name).
Experiment [3] in a line: Inhibitory selectivity for Muscarinic receptors M3 and M1. A digest of the protocol:
as §1

Experiment [4] concerns the target T1, Muscarinic acetylcholine receptor M3 (Rattus norvegicus, UniProt P08483). As to the kind of experiment: Binding affinity to Muscarinic acetylcholine receptor M3 by measuring its ability to displace [3H]N-methylscopolamine binding in rat submandibulary gland. A digest of the protocol:
(§2)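 Rat submandibulary gland membranes prepared in Na+/Mg2+ HEPES buffer pH 7.4. Incubated 45 min at 30 °C with 0.3 nM [3H]-N-methylscopolamine and test compound (10 nM–10 mM). Nonspecific binding defined with 1 μM (±)-QNB. Pellet obtained by centrifugation and counted by scintillation. Triplicate determinations. Ki derived from IC50 by Cheng–Prusoff.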

The target in experiment [5] is T2, Muscarinic acetylcholine receptor M2 (Rattus norvegicus, UniProt P10980).
T2 sequence (P10980 whole entry): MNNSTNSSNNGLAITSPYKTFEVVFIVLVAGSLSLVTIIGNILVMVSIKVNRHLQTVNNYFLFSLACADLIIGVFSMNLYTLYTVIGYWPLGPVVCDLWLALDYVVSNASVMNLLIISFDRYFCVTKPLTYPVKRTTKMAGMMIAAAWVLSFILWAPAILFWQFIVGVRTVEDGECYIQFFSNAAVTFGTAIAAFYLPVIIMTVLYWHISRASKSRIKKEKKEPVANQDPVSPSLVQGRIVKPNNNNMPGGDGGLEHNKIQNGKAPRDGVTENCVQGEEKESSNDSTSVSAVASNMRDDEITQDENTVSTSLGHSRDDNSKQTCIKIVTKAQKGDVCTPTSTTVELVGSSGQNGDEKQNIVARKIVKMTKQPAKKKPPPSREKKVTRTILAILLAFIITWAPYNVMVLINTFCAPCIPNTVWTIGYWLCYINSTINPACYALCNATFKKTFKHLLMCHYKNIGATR
As to the kind of experiment: Binding affinity to Muscarinic acetylcholine receptor M2 by measuring its ability to displace [3H]N-methylscopolamine binding in rat heart. Summed up: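 Rat heart ventricle membranes, homogenized in sucrose/TRIS and washed in Na+/Mg2+ HEPES buffer pH 7.4. Nonspecific binding defined with 1 μM (±)-QNB. Bound ligand separated by centrifugation and counted by scintillation. Triplicate determinations. Ki derived from IC50 by Cheng–Prusoff.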

In experiment [6] the target is T1, Muscarinic acetylcholine receptor M3. As to the kind of experiment: The compound was evaluated for its ability to inhibit [3H]NMS binding to Muscarinic acetylcholine receptor in submandibular salivary gland. The format is tissue-based. A digest of the protocol: as §2

Sequence of Muscarinic receptor M1 and M2 (Rattus norvegicus) (P08482 whole entry, looked up, one chain of several): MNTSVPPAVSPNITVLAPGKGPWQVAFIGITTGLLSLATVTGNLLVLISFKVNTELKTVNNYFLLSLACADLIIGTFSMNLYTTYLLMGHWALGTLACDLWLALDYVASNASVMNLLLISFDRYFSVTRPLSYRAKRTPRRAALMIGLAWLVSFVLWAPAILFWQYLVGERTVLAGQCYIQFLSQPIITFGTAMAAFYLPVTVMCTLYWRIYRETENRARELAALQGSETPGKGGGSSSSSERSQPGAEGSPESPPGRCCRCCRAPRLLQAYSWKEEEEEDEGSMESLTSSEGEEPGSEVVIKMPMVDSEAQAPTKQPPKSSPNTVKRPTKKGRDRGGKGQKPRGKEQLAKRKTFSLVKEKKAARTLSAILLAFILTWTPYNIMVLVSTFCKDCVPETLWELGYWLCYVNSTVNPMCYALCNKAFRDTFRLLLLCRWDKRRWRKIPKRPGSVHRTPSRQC
T1 sequence (P08483 whole entry): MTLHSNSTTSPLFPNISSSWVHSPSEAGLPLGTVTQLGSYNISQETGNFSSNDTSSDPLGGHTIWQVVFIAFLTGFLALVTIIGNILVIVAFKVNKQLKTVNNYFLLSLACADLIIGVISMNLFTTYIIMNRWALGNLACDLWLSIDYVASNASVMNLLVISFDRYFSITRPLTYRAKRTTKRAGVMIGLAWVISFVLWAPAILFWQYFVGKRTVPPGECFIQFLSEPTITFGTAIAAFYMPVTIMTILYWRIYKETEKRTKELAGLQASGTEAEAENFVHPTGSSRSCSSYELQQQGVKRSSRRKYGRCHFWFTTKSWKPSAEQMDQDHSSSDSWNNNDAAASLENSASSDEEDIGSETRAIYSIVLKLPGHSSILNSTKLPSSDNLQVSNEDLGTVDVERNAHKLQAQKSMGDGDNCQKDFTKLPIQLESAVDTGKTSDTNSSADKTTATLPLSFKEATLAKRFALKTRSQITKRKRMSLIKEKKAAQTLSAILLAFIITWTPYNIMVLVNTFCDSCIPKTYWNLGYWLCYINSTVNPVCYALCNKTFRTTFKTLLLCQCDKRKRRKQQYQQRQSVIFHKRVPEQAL
Sequence of Muscarinic receptor M2 and M3 (Rattus norvegicus) (P08483 whole entry, looked up, one chain of several): as the sequence (P08483 whole entry) above

On to `CN1C2CCC1CC(=NO)C2`, for which the EC50 in the experiment filed under Rattus norvegicus came to 53 µM; in the experiment filed under Oryctolagus cuniculus, 320 µM. The results for the Selectivity ratio in experiment [1], in experiment [2] and in experiment [3] were 0.74, 18 and 1.4, respectively. The Ki is 794 µM in experiment [4] and 39.8 µM in experiment [5].

`C#CC(C)ON=C1CC2CCC(C1)N2C` (configuration not stated): the EC50 in the experiment listed under Rattus norvegicus amounted to 6.9 µM; in the experiment listed under Oryctolagus cuniculus, 26 µM. In addition, the Selectivity ratio came out at 4.5 in experiment [1], 0.72 in experiment [2] and 0.46 in experiment [3]. Also, the inhibition constant Ki was 3.98 µM in experiment [4] and 6.31 µM in experiment [5].

Turning to `O=C1CCCN1CC#CCN1CCCC1` [OXOTREMORINE], the EC50 in the experiment filed under Rattus norvegicus was determined as 0.044 µM. Moreover, the results for the Selectivity ratio in experiment [1], in experiment [2] and in experiment [3] were 0.32, 2 and 0.63, respectively. Besides, the figures for the Ki in experiment [4] and in experiment [5] were 0.398 µM and 0.2 µM, respectively.

Take `CON=C1CCN(C)CC1`: the EC50 amounted to 13 µM in the experiment filed under Rattus norvegicus and 260 µM in the experiment listed under Oryctolagus cuniculus. The Selectivity ratio in experiment [1] came to 0.74; in experiment [2], 0.71; in experiment [3], 0.51. In addition, the Ki is 25.1 µM in experiment [4] and 39.8 µM in experiment [5].

As to `CCC#CCON=C1CCN(C)CC1`, the figures for the EC50 in the experiment filed under Rattus norvegicus and in the experiment filed under Oryctolagus cuniculus were 6.2 µM and 12 µM, respectively. In addition, the Selectivity ratio in experiment [1] was determined as 4; in experiment [2], 1.4; in experiment [3], 5.4. Also, the Ki in experiment [4] is 20 µM; in experiment [5], 15.8 µM.

For `CC#CCON=C1CCN(C)CC1`, the EC50 in the experiment filed under Rattus norvegicus and in the experiment filed under Oryctolagus cuniculus was 8.7 µM in each case. Further, the Selectivity ratio in experiment [1] amounted to 2; in experiment [2] it was 17; in experiment [3], 35. The Ki in experiment [4] is 126 µM; in experiment [5], 7.94 µM.

Regarding `C#CCC(C)ON=C1CCN(C)CC1` (configuration not stated), the results for the EC50 in the experiment filed under Rattus norvegicus and in the experiment filed under Oryctolagus cuniculus were 5 µM and 25 µM, respectively. Besides, the results for the Selectivity ratio in experiment [1], in experiment [2] and in experiment [3] were 2.9, 5.4 and 15, respectively. Moreover, the Ki is 50.1 µM in experiment [4] and 10 µM in experiment [5].

On to `C#CCCON=C1CCN(C)CC1`, for which the values for the EC50 in the experiment listed under Rattus norvegicus and in the experiment listed under Oryctolagus cuniculus were 7.4 µM and 28 µM, respectively. The Selectivity ratio in experiment [1] came out at 6.2; in experiment [2], 3.7; in experiment [3], 25. For the same molecule, the figures for the Ki in experiment [4] and in experiment [5] were 39.8 µM and 10 µM, respectively.

Take `C#CCCCON=C1CC2CCC(C1)N2C`: the EC50 in the experiment filed under Rattus norvegicus was 5.9 µM; in the experiment listed under Oryctolagus cuniculus, 6.5 µM. Also, the values for the Selectivity ratio in experiment [1], in experiment [2] and in experiment [3] were 12, 1.3 and 16, respectively. Also, the Ki in experiment [4] is 10 µM; in experiment [5] it was 6.31 µM.

`CON=C1CC2CCC(C1)N2C`: the EC50 in the experiment filed under Rattus norvegicus and in the experiment listed under Oryctolagus cuniculus was 11 µM in each case. Also, the Selectivity ratio in experiment [1] is 0.14; in experiment [2], 0.74; in experiment [3], 0.1. The inhibition constant (Ki) was 100 µM in experiment [4] and 126 µM in experiment [5].

In the case of `C#CC(C)ON=C1CCN(C)CC1` (configuration not stated), the figures for the EC50 in the experiment listed under Rattus norvegicus and in the experiment listed under Oryctolagus cuniculus were 7.8 µM and 41 µM, respectively. Also, the Selectivity ratio in experiment [1] was found to be 2.2; in experiment [2] it was 6.3; in experiment [3], 14. Moreover, the inhibition constant (Ki) in experiment [4] is 79.4 µM; in experiment [5], 12.6 µM.

Take `COC(=O)C1=CCCN(C)C1` [ARECOLINE]: in the experiment filed under Rattus norvegicus, the EC50 was determined as 1.6 µM.

Turning to `CCC#CCON=C1CC2CCC(C1)N2C`, the EC50 in the experiment filed under Rattus norvegicus amounted to 1.3 µM; in the experiment filed under Oryctolagus cuniculus, 3.5 µM. Moreover, the figures for the Selectivity ratio in experiment [1], in experiment [2] and in experiment [3] were 2.4, 0.23 and 0.56, respectively. Besides, the figures for the Ki in experiment [4], in experiment [6] and in experiment [5] were 3.16 µM, 79.4 µM and 12.6 µM, respectively.

On to `C#CCON=C1CCN(C)CC1`, for which the EC50 in the experiment filed under Rattus norvegicus is 6.8 µM; in the experiment filed under Oryctolagus cuniculus, 11 µM. The figures for the Selectivity ratio in experiment [1], in experiment [2] and in experiment [3] were 0.59, 0.72 and 0.42, respectively. The inhibition constant (Ki) in experiment [4] was 20 µM; in experiment [5], 25.1 µM.

For `C#CC(CC)ON=C1CCN(C)CC1` (configuration not stated), the EC50 in the experiment listed under Rattus norvegicus worked out at 7.6 µM; in the experiment filed under Oryctolagus cuniculus it was 18 µM. The results for the Selectivity ratio in experiment [1], in experiment [2] and in experiment [3] were 1.8, 0.85 and 1.5, respectively. Further, the Ki in experiment [4] and in experiment [5] was 10 µM each time.

Turning to `C[N+](C)(C)CC#CCOC(=O)Nc1cccc(Cl)c1`, the EC50 in the experiment filed under Rattus norvegicus was 9.6 µM; in the experiment filed under Oryctolagus cuniculus, 0.35 µM. The Selectivity ratio in experiment [1] came out at 1.4; in experiment [2], 0.33; in experiment [3], 0.46. The molecule also gave an inhibition constant (Ki) in experiment [5] of 6.31 µM.

For `CC#CCON=C1CC2CCC(C1)N2C`, the EC50 in the experiment filed under Rattus norvegicus was 3.4 µM; in the experiment listed under Oryctolagus cuniculus, 4.8 µM. Besides, the Selectivity ratio came to 24 in experiment [1], 1.1 in experiment [2] and 27 in experiment [3]. The inhibition constant Ki in experiment [4] was 15.8 µM; in experiment [6] it was 20 µM; in experiment [5], 12.6 µM.

As for `CN1CCC(=NO)CC1`, the EC50 in the experiment listed under Rattus norvegicus stood at 43 µM; in the experiment listed under Oryctolagus cuniculus it was 78 µM. The Selectivity ratio in experiment [1] is 0.9; in experiment [2] it was 8.5; in experiment [3], 7.6. The Ki is 3160 µM in experiment [4] and 398 µM in experiment [5].

With `CC#CCCON=C1CCN(C)CC1`, in the experiment filed under Rattus norvegicus, the EC50 came out at 6.3 µM. In addition, the Selectivity ratio in experiment [1] was determined as 7.5; in experiment [2] it was 0.27; in experiment [3], 2. The Ki in experiment [4] is 39.8 µM; in experiment [5] it was 15.8 µM.

For `CC#CCCON=C1CC2CCC(C1)N2C`, the results for the EC50 in the experiment filed under Rattus norvegicus and in the experiment listed under Oryctolagus cuniculus were 7.8 µM and 9.8 µM, respectively. Besides, the Selectivity ratio in experiment [1] came to 4.5; in experiment [2] it was 0.66; in experiment [3], 3. Moreover, the Ki in experiment [4] was 2.51 µM; in experiment [5] it was 3.16 µM.

On to `C#CCON=C1CC2CCC(C1)N2C`, for which the EC50 is 3.5 µM in the experiment filed under Rattus norvegicus and 7.1 µM in the experiment filed under Oryctolagus cuniculus. In addition, the Selectivity ratio in experiment [1] turned out to be 4.2; in experiment [2], 1.1; in experiment [3], 4.6. In addition, in experiment [5], the Ki is 6.31 µM and 25.1 µM.

`C#CCC(C)ON=C1CC2CCC(C1)N2C` (configuration not stated): the EC50 in the experiment filed under Rattus norvegicus worked out at 5.4 µM; in the experiment filed under Oryctolagus cuniculus, 23 µM. Also, the figures for the Selectivity ratio in experiment [1], in experiment [2] and in experiment [3] were 16, 1.8 and 29, respectively. Moreover, the Ki in experiment [4] is 3.16 µM; in experiment [5], 1.58 µM.

On to `C#CCCON=C1CC2CCC(C1)N2C`, for which the EC50 stood at 5.3 µM in the experiment filed under Rattus norvegicus and 15 µM in the experiment listed under Oryctolagus cuniculus. For the same molecule, the Selectivity ratio in experiment [1] amounted to 19; in experiment [2], 0.34; in experiment [3], 6.8. Moreover, the results for the inhibition constant (Ki) in experiment [4] and in experiment [5] were 10 µM and 31.6 µM, respectively.

Consider `C#CC(CC)ON=C1CC2CCC(C1)N2C` (configuration not stated), for which the EC50 in the experiment filed under Rattus norvegicus was 5.5 µM; in the experiment filed under Oryctolagus cuniculus, 41 µM. Besides, the Selectivity ratio in experiment [1] is 20; in experiment [2], 1.1; in experiment [3] it was 22. The inhibition constant Ki in experiment [4] and in experiment [5] was 6.31 µM in each case.

Regarding `C#CCCCON=C1CCN(C)CC1`, the results for the EC50 in the experiment listed under Rattus norvegicus and in the experiment listed under Oryctolagus cuniculus were 9.3 µM and 13 µM, respectively. The Selectivity ratio in experiment [1] was determined as 1.1; in experiment [2], 1.5; in experiment [3], 1.7. For the same molecule, the Ki is 15.8 µM in experiment [4] and 10 µM in experiment [5].
